# From ChEMBL document CHEMBL1255376, “Comparative surveillance study of telavancin activity against recently collected gram-positive clinical isolates from across the United States” (2008)
# Tests used:
# Type in all cases: functional
# Streptococcus oralis = assay: Antibacterial activity against Streptococcus oralis clinical isolate by broth microdilution method
# How it was run: (§1)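 MIC by CLSI broth microdilution in frozen microtiter trays holding serial dilutions of each agent, prepared from standard laboratory powders. E. faecalis ATCC 29212 and ATCC 51299, S. aureus ATCC 29213 and S. pneumoniae ATCC 49619 run in parallel as quality-control strains. Comparator susceptibility interpreted with CLSI breakpoints.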
# Enterococcus faecalis [1] = assay: Antibacterial activity against vancomycin- and teichoplanin-nonsusceptible Enterococcus faecalis clinical isolate by broth microdilution method
# How it was run: (§2)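 MICs by CLSI broth microdilution in frozen trays pre-loaded with serial dilutions of each agent. Quality-control strains run in parallel: E. faecalis ATCC 29212 and ATCC 51299, S. aureus ATCC 29213, S. pneumoniae ATCC 49619. Comparator susceptibility categories follow CLSI breakpoints. Methicillin resistance in staphylococci assigned from the oxacillin MIC.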
# Streptococcus pneumoniae [2] = assay: Antibacterial activity against penicillin resistant Streptococcus pneumoniae clinical isolate by broth microdilution method; how it was run: as §2
# [3] = test system: Staphylococcus epidermidis; assay: Antibacterial activity against methicillin-resistant coagulase-negative Staphylococcus epidermidis clinical isolate by broth microdilution method; how it was run: as §2
# Enterococcus faecium [4] = assay: Antibacterial activity against vancomycin-resistant and teichoplanin-susceptible Enterococcus faecium clinical isolate by broth microdilution method; how it was run: as §2
# Staphylococcus xylosus [5] = assay: Antibacterial activity against methicillin-susceptible coagulase-negative Staphylococcus xylosus clinical isolate by broth microdilution method; how it was run: as §2
# Streptococcus sanguinis = assay: Antibacterial activity against Streptococcus sanguinis clinical isolate by broth microdilution method; how it was run: as §1
# [6] = test system: Staphylococcus saprophyticus; assay: Antibacterial activity against methicillin-resistant coagulase-negative Staphylococcus saprophyticus clinical isolate by broth microdilution method; how it was run: as §2
# Staphylococcus capitis [7] = assay: Antibacterial activity against methicillin-susceptible coagulase-negative Staphylococcus capitis clinical isolate by broth microdilution method; how it was run: as §2
# Staphylococcus [8] = assay: Antibacterial activity against methicillin-resistant coagulase-negative unspeciated Staphylococcus clinical isolate by broth microdilution method; how it was run: as §2
# Staphylococcus simulans [9] = assay: Antibacterial activity against methicillin-susceptible coagulase-negative Staphylococcus simulans clinical isolate by broth microdilution method; how it was run: as §2
# Streptococcus pneumoniae [10] = assay: Antibacterial activity against penicillin intermediate Streptococcus pneumoniae clinical isolate by broth microdilution method; how it was run: as §2
# Staphylococcus warneri [11] = assay: Antibacterial activity against methicillin-susceptible coagulase-negative Staphylococcus warneri clinical isolate by broth microdilution method; how it was run: as §2
# [12] = test system: Staphylococcus saprophyticus; assay: Antibacterial activity against methicillin-susceptible coagulase-negative Staphylococcus saprophyticus clinical isolate by broth microdilution method; how it was run: as §2
# Staphylococcus capitis [13] = assay: Antibacterial activity against methicillin-resistant coagulase-negative Staphylococcus capitis clinical isolate by broth microdilution method; how it was run: as §2
# Streptococcus pneumoniae [14] = assay: Antibacterial activity against penicillin susceptible Streptococcus pneumoniae clinical isolate by broth microdilution method; how it was run: as §2
# Staphylococcus xylosus [15] = assay: Antibacterial activity against methicillin-resistant coagulase-negative Staphylococcus xylosus clinical isolate by broth microdilution method; how it was run: as §2
# Enterococcus faecium [16] = assay: Antibacterial activity against vancomycin- and teichoplanin-nonsusceptible Enterococcus faecium clinical isolate by broth microdilution method; how it was run: as §2
# Staphylococcus aureus [17] = assay: Antibacterial activity against methicillin-resistant Staphylococcus aureus clinical isolate by broth microdilution method; how it was run: as §2
# [18] = test system: Staphylococcus epidermidis; assay: Antibacterial activity against methicillin-susceptible coagulase-negative Staphylococcus epidermidis clinical isolate by broth microdilution method; how it was run: as §2
# [19] = test system: Streptococcus intermedius; assay: Antibacterial activity against Streptococcus intermedius clinical isolate by broth microdilution method; how it was run: as §1
# Enterococcus faecalis [20] = assay: Antibacterial activity against vancomycin-susceptible Enterococcus faecalis clinical isolate by broth microdilution method; how it was run: as §2
# Staphylococcus [21] = assay: Antibacterial activity against methicillin-susceptible coagulase-negative unspeciated Staphylococcus clinical isolate by broth microdilution method; how it was run: as §2
# [22] = test system: Staphylococcus haemolyticus; assay: Antibacterial activity against methicillin-susceptible coagulase-negative Staphylococcus haemolyticus clinical isolate by broth microdilution method; how it was run: as §2
# Streptococcus agalactiae = assay: Antibacterial activity against Streptococcus agalactiae clinical isolate by broth microdilution method; how it was run: as §1
# Staphylococcus simulans [23] = assay: Antibacterial activity against methicillin-resistant coagulase-negative Staphylococcus simulans clinical isolate by broth microdilution method; how it was run: as §2
# Staphylococcus hominis [24] = assay: Antibacterial activity against methicillin-susceptible coagulase-negative Staphylococcus hominis clinical isolate by broth microdilution method; how it was run: as §2
# Enterococcus faecium [25] = assay: Antibacterial activity against vancomycin-susceptible Enterococcus faecium clinical isolate by broth microdilution method; how it was run: as §1
# [26] = test system: Streptococcus constellatus; assay: Antibacterial activity against Streptococcus constellatus clinical isolate by broth microdilution method; how it was run: as §1
# Staphylococcus warneri [27] = assay: Antibacterial activity against methicillin-resistant coagulase-negative Staphylococcus warneri clinical isolate by broth microdilution method; how it was run: as §2
# Streptococcus mitis = assay: Antibacterial activity against Streptococcus mitis clinical isolate by broth microdilution method; how it was run: as §1
# Staphylococcus aureus [28] = assay: Antibacterial activity against methicillin-susceptible Staphylococcus aureus clinical isolate by broth microdilution method; how it was run: as §2
# [29] = test system: Staphylococcus haemolyticus; assay: Antibacterial activity against methicillin-resistant coagulase-negative Staphylococcus haemolyticus clinical isolate by broth microdilution method; how it was run: as §2
# Staphylococcus cohnii [30] = assay: Antibacterial activity against methicillin-resistant coagulase-negative Staphylococcus cohnii clinical isolate by broth microdilution method; how it was run: as §2
# Streptococcus sp. = assay: Antibacterial activity against Streptococcus sp. clinical isolate by broth microdilution method
# How it was run: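 MIC by CLSI broth microdilution in frozen microtiter trays holding serial dilutions of each agent, prepared from standard laboratory powders. Comparator susceptibility interpreted with CLSI breakpoints.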
# Mammaliicoccus sciuri [31] = assay: Antibacterial activity against methicillin-resistant coagulase-negative Staphylococcus sciuri clinical isolate by broth microdilution method; how it was run: as §2
# Streptococcus equinus = assay: Antibacterial activity against Streptococcus bovis clinical isolate by broth microdilution method; how it was run: as §1
# Staphylococcus hominis [32] = assay: Antibacterial activity against methicillin-resistant coagulase-negative Staphylococcus hominis clinical isolate by broth microdilution method; how it was run: as §2
# Staphylococcus cohnii [33] = assay: Antibacterial activity against methicillin-susceptible coagulase-negative Staphylococcus cohnii clinical isolate by broth microdilution method; how it was run: as §2
# Mammaliicoccus sciuri [34] = assay: Antibacterial activity against methicillin-susceptible coagulase-negative Staphylococcus sciuri clinical isolate by broth microdilution method; how it was run: as §2
# Enterococcus faecalis [35] = assay: Antibacterial activity against vancomycin-resistant and teichoplanin-susceptible Enterococcus faecalis clinical isolate by broth microdilution method; how it was run: as §2
structure (smiles),measurement,setting,value
CC(=O)NC[C@H]1CN(c2ccc(N3CCOCC3)c(F)c2)C(=O)O1 [LINEZOLID],MIC50,Streptococcus oralis,1 mg/L
same,MIC90,Streptococcus oralis,1 mg/L
same,MIC50,Enterococcus faecalis [1],1 mg/L
same,MIC90,Enterococcus faecalis [1],2 mg/L
same,MIC50,Streptococcus pneumoniae [2],1 mg/L
same,MIC90,Streptococcus pneumoniae [2],1 mg/L
same,MIC50,[3],1 mg/L
same,MIC90,[3],1 mg/L
same,MIC50,Enterococcus faecium [4],2 mg/L
same,MIC90,Enterococcus faecium [4],2 mg/L
same,MIC50,Staphylococcus xylosus [5],1 mg/L
same,MIC90,Staphylococcus xylosus [5],1 mg/L
same,MIC50,Streptococcus sanguinis,1 mg/L
same,MIC90,Streptococcus sanguinis,1 mg/L
same,MIC50,[6],1 mg/L
same,MIC90,[6],1 mg/L
same,MIC50,Staphylococcus capitis [7],1 mg/L
same,MIC90,Staphylococcus capitis [7],1 mg/L
same,MIC50,Staphylococcus [8],1 mg/L
same,MIC90,Staphylococcus [8],1 mg/L
same,MIC50,Staphylococcus simulans [9],1 mg/L
same,MIC90,Staphylococcus simulans [9],1 mg/L
same,MIC50,Streptococcus pneumoniae [10],1 mg/L
same,MIC90,Streptococcus pneumoniae [10],1 mg/L
same,MIC50,Staphylococcus warneri [11],1 mg/L
same,MIC90,Staphylococcus warneri [11],1 mg/L
same,MIC50,[12],1 mg/L
same,MIC90,[12],1 mg/L
same,MIC50,Staphylococcus capitis [13],1 mg/L
same,MIC90,Staphylococcus capitis [13],1 mg/L
same,MIC50,Streptococcus pneumoniae [14],1 mg/L
same,MIC90,Streptococcus pneumoniae [14],1 mg/L
same,MIC50,Staphylococcus xylosus [15],1 mg/L
same,MIC90,Staphylococcus xylosus [15],1 mg/L
same,MIC50,Enterococcus faecium [16],2 mg/L
same,MIC90,Enterococcus faecium [16],2 mg/L
same,MIC50,Staphylococcus aureus [17],2 mg/L
same,MIC90,Staphylococcus aureus [17],2 mg/L
same,MIC50,[18],1 mg/L
same,MIC90,[18],1 mg/L
same,MIC50,[19],1 mg/L
same,MIC90,[19],1 mg/L
same,MIC50,Enterococcus faecalis [20],1 mg/L
same,MIC90,Enterococcus faecalis [20],2 mg/L
same,MIC50,Staphylococcus [21],1 mg/L
same,MIC90,Staphylococcus [21],1 mg/L
same,MIC50,[22],1 mg/L
same,MIC90,[22],1 mg/L
same,MIC50,Streptococcus agalactiae,1 mg/L
same,MIC90,Streptococcus agalactiae,1 mg/L
same,MIC50,Staphylococcus simulans [23],1 mg/L
same,MIC90,Staphylococcus simulans [23],1 mg/L
same,MIC50,Staphylococcus hominis [24],1 mg/L
same,MIC90,Staphylococcus hominis [24],1 mg/L
same,MIC50,Enterococcus faecium [25],2 mg/L
same,MIC90,Enterococcus faecium [25],2 mg/L
same,MIC50,[26],1 mg/L
same,MIC90,[26],1 mg/L
same,MIC50,Staphylococcus warneri [27],1 mg/L
same,MIC90,Staphylococcus warneri [27],1 mg/L
same,MIC50,Streptococcus mitis,1 mg/L
same,MIC90,Streptococcus mitis,1 mg/L
same,MIC50,Staphylococcus aureus [28],2 mg/L
same,MIC90,Staphylococcus aureus [28],2 mg/L
same,MIC50,[29],1 mg/L
same,MIC90,[29],1 mg/L
same,MIC50,Staphylococcus cohnii [30],1 mg/L
same,MIC90,Staphylococcus cohnii [30],1 mg/L
same,MIC,Streptococcus sp.,≤ 0.12 mg/L
same,MIC50,Mammaliicoccus sciuri [31],1 mg/L
same,MIC90,Mammaliicoccus sciuri [31],1 mg/L
same,MIC50,Streptococcus equinus,1 mg/L
same,MIC90,Streptococcus equinus,1 mg/L
same,MIC50,Staphylococcus hominis [32],1 mg/L
same,MIC90,Staphylococcus hominis [32],1 mg/L
same,MIC50,Staphylococcus cohnii [33],1 mg/L
same,MIC90,Staphylococcus cohnii [33],1 mg/L
same,MIC50,Mammaliicoccus sciuri [34],1 mg/L
same,MIC90,Mammaliicoccus sciuri [34],1 mg/L
CC1(C)S[C@@H]2[C@H](NC(=O)[C@H](N)c3ccccc3)C(=O)N2[C@H]1C(=O)O [AMPICILLIN],MIC50,Enterococcus faecalis [1],1 mg/L
same,MIC90,Enterococcus faecalis [1],2 mg/L
same,MIC50,Enterococcus faecium [4],128 mg/L
same,MIC50,Enterococcus faecium [16],128 mg/L
same,MIC90,Enterococcus faecium [16],> 128 mg/L
same,MIC50,Enterococcus faecalis [20],1 mg/L
same,MIC90,Enterococcus faecalis [20],1 mg/L
same,MIC50,Enterococcus faecium [25],128 mg/L
same,MIC90,Enterococcus faecium [25],> 128 mg/L
same,MIC,Enterococcus faecalis [35],0.5 mg/L
